Assay outcomes (PubChem BioAssay)
M1 antagonist: M1 muscarinic receptor (rat) antagonism; hit rate 3.4% among 64,000; AID 628; B-score at 10 µM; P08482; CHO-M1 cells, Fluo-4 calcium, ACh EC80 antagonist mode; stronger effect = lower value;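 active = calcium fluorescence response, raw or row-and-column corrected B-score, differing from the plate sample mean either way at a set confidence level, mostly lower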
Target sequence (P08482 whole entry, looked up): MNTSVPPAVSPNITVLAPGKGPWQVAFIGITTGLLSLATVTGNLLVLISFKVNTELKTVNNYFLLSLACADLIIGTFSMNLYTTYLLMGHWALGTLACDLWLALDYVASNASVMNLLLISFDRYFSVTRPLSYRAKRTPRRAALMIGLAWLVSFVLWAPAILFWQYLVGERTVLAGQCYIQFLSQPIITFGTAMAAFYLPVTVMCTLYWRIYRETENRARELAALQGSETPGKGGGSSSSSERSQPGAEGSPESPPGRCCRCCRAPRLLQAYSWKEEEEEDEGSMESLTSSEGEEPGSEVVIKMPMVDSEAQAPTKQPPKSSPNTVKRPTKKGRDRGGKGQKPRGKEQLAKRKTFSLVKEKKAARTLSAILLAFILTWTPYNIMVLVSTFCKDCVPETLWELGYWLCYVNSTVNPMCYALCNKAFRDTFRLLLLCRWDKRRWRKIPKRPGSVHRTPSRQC
D1 allo mod: allosteric modulators of human D1 dopamine receptor; P21728; HEK293 D1, CRE-luciferase, dopamine EC30 potentiation; actives deviate in either direction; B-score at 10 µM; hit rate 5.9% among 58,000;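 active = luminescence count or its row- and column-corrected plate score outside the 99.7% band of the plate's sample wells, on either side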
S1P1 ag-PAM: S1P1 (human) agonism or agonism potentiation; S1P1 CRE-bla cells, forskolin, beta-lactamase FRET, potentiator mode; S1P1 agonist co-added at EC20, 2 nM; 100% = saturating reference agonist, 0% = basal; hit rate 0.57% among 56,000; P21453; activation, % at 9.5 µM; AID 449;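 active = activation above a cutoff set at the mean activation of all tested compounds plus 3 SD, cut at about 54% in these data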;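 note: forskolin at 4 µM as EC80 and the EC20 agonist is SEW2871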
M1 agonist: agonists of M1 muscarinic receptor; B-score at 10 µM; CHO-M1 cells, Fluo-4 calcium fluorescence, agonist mode; stronger effect = higher value; hit rate 3% among 64,000;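 active = fluorescence rise, raw or as B-score row- and column-corrected plate score, outside the 99.7% band of its plate's samples, either direction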
S1P3 ag: activates the human S1P3 receptor; S1P3 NFAT-BLA reporter cells, agonism, FRET ratio; relative to 1 µM S1P, basal subtracted; activation, % at 4.5 µM; hit rate 0.1% among 60,000;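 active = activation above the screen-wide mean plus 3 SD, cut at about 4.5% in these data, passing the limit was not always enough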
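material = human S1P3 NFAT-BLA reporter CHO cells | schedule = 4 h compound at 37 °C, 2 h substrate at RT | measured by = fluorescent BLA substrate, ex 405 nm, em 460/535 nm ratio | controls = 1 µM S1P reference | replication = primary once, confirmation triplicate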
M1 ag confirm: confirmation of rat M1 muscarinic receptor agonists | shares compounds with M1 agonist | CHO-M1 cells, Fluo-4 calcium fluorescence, agonist mode; actives lie on both sides | fluorescence change (max-min) at 10 µM | hit rate 19% among 1,700 | AID 1488;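 active = fluorescence change differs from the solvent-only DMSO control mean at a set confidence level in both duplicate runs; inconclusive = differs from solvent-only control mean in just one of two runs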;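 note: an EC20 dose of acetylcholine follows compound addition during the same imaging run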
M4 ag counter: rat M4 muscarinic agonism, M1 counter-screen; shares compounds with M1 agonist; CHO M4/Gqi5 cells, Fluo-4 calcium fluorescence, agonist mode; actives lie on both sides; fluorescence change (max-min) at 10 µM; hit rate 9% among 1,700;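 active = fluorescence change differing from the plate's solvent-only control wells at 99.7% confidence in both duplicates, whether higher or lower; inconclusive = differs from solvent controls in only one of two duplicates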
Each line names hits and unclear results; the compound was inactive in the other large screens (follow-up assays come after a bar, where shown). Sampled rows, rich in hits. Any-hit rate of the full collection: about 11%.

COc1ccc(C2=CC(c3c(C)nn(-c4ccccc4)c3Cl)n3nnnc3N2)cc1OC (stereo not given)	M1 agonist 5.5 | M1 ag confirm inactive | M4 ag counter inactive
CCN(CC)CCCNC(=O)C1CCC(=O)N(c2ccc(OC)cc2)C1c1ccc(F)cc1 (stereo not given)	none (no result: D1 allo mod, S1P1 ag-PAM, S1P3 ag)
CCOC(=O)COn1c(=O)c(-c2cccs2)[n+]([O-])c2ccccc21	M1 agonist 88 | M1 ag confirm 800 | M4 ag counter inconclusive
CCN(CC)C(=O)C1CCCN(c2ncnc3c2cnn3-c2cccc(C)c2)C1 (stereo not given)	none
CC(C)(C)OC(=O)N1CCN(c2ccc(NC(=O)c3cc4ccccc4oc3=O)cc2)CC1	none (no result: S1P1 ag-PAM, S1P3 ag)
COCCn1c(=S)[nH]c2ccc(N(C)C)cc2c1=O	M1 agonist 6.3 | M1 ag confirm inactive | M4 ag counter inactive
CCC(=O)Nc1cc2c(cc1C(C)=O)OCCO2	none (no result: S1P1 ag-PAM, S1P3 ag)
OC(C#CCN1CCOCC1)(c1ccccc1)C1CC1 (stereo not given)	none
O=C(CN1CCOCC1)NCCNC(=O)CN1CCOCC1	M1 agonist 4.2 | M1 ag confirm inconclusive | M4 ag counter inconclusive
CC(C)c1nc(N2CCN(C(=O)c3ccco3)CC2)c2c3c(sc2n1)CCCC3	none
O=C1N(CCCCN2C(=O)C3(OCCO3)c3ccccc32)c2ccccc2C12OCCO2	M1 agonist 3.1 | M1 ag confirm inactive | M4 ag counter inactive
O=C(NS(=O)(=O)c1ccccc1)c1ccccc1O	none
CC(=O)NC1(C2CCCCC2=O)CCCCC1 (stereo not given)	M1 agonist 3.6 | M1 ag confirm inactive | M4 ag counter inactive
O=c1c(-c2ccccc2)[n+]([O-])c2ccccc2n1O	M1 agonist 9.3 | M1 ag confirm inactive | M4 ag counter inactive
COCCCn1c(-c2ccccc2Cl)n[nH]c1=S	none
O=C(Cc1ccccc1)Nc1cccc(N2CCCC2)c1	none
c1ccc(N2CCN(c3nnc(Cc4cccnc4)c4ccccc34)CC2)nc1	M1 agonist 3.6 (no result: D1 allo mod) | M1 ag confirm inactive | M4 ag counter inconclusive
COc1ccccc1-n1nc(C(=O)O)c2ccccc2c1=O	M1 agonist 6.6 | M1 ag confirm inconclusive | M4 ag counter inactive
CCOC(=O)Nc1c(C(=O)OC)[nH]c2cccc(OC)c12	none
O=C(CN1CCC(n2nnc3cc(F)ccc32)CC1)NC1CC1	none
Cc1ccc2[nH]c3c(c2c1)CN(C(=O)CN1CCN(Cc2ccc4c(c2)OCO4)CC1)CC3	none
CC(=O)CCc1c[nH]c2c(C(=O)O)cccc12	none
COc1ccc(-c2cc(C(F)(F)F)nc(N3CCCCCC3)n2)cc1	M1 agonist 4.6 (no result: D1 allo mod, S1P1 ag-PAM, S1P3 ag) | M1 ag confirm inactive | M4 ag counter inconclusive
CCCCSc1c(C)c2cc3c(cc2[nH]c1=O)OCO3	none (no result: S1P1 ag-PAM)
COc1ccc(-c2cc3nc4n(c(=O)c3s2)CCOC4)cc1	none (no result: D1 allo mod)
COc1ccc(-c2csc(N(CCCN(C)C)C(=O)c3cccs3)n2)cc1	M1 antagonist -9.5, M1 agonist 27 | M1 ag confirm inactive | M4 ag counter inactive
COc1cc(C(=O)Nc2ccc3c(c2)OCCO3)ccc1-n1cnnn1	none (no result: D1 allo mod)
C=CCn1c(=O)c2c(nc3n2CC(C)CN3c2cccc(OC)c2)n(C)c1=O (stereo not given)	M1 agonist 1.9 | M1 ag confirm inactive | M4 ag counter inconclusive
COc1cc2c(=O)nc3n(c2cc1OC)C(c1ccccc1)N=C(N)N3 (stereo not given)	M1 agonist 2.4 | M1 ag confirm inactive | M4 ag counter inactive
Cc1cc2c(s1)CCCCC(=O)N2	none
O=C(CSc1nc2[nH]ncc2c(=O)n1-c1ccccc1)c1ccc2c(c1)OCCO2	M1 agonist 7.2 (no result: S1P1 ag-PAM) | M1 ag confirm inconclusive | M4 ag counter inactive
O=C(CSc1ccc2nnc(-c3ccccn3)n2n1)NCC1CCCO1 (stereo not given)	none
O=C(OC(C(=O)NCC1CCCO1)c1ccccn1)c1cccs1 (stereo not given)	none (no result: S1P1 ag-PAM, S1P3 ag)
Cc1cc(SCC(=O)OCC(=O)N2CCN(C(=O)c3ccco3)CC2)c(C)cc1Br	M1 agonist 4.1 (no result: S1P1 ag-PAM, S1P3 ag) | M1 ag confirm inactive | M4 ag counter inactive
COc1cccc(OC)c1C(=O)n1nc(C)cc1C	none
CC(C)Cc1nc(C(N)=O)c2[nH]c(=O)n(-c3ccc(F)cc3)c2n1	none
COc1ccc2c(c1)[nH]c1c(=O)n(CCN3CCCC3)cnc12	M1 agonist 2.2 | M1 ag confirm inconclusive | M4 ag counter inactive
O=c1c2ccccc2nc(N2CCN(c3ccccc3)CC2)n1Cc1ccccc1	none
CC(C)c1nnc(NC(=O)c2ccc(S(=O)(=O)N3CCOCC3)cc2)s1	M1 agonist -3.1 | M1 ag confirm inconclusive | M4 ag counter inconclusive
COCCn1c(-c2ccccc2)nc2oc3ccccc3c(=O)c2c1=O	M1 agonist 2.4 | M1 ag confirm -25 | M4 ag counter -96
NS(=O)(=O)c1ccc(CCNC2CC(=O)N(Cc3ccccc3)C2=O)cc1 (stereo not given)	none
COc1cccc(-c2cc(C(F)(F)F)n3ncc(C(=O)NCC4CCCO4)c3n2)c1 (stereo not given)	M1 agonist 6.6 | M1 ag confirm inconclusive | M4 ag counter inactive
O=C(Cn1nnc(-c2ccccc2F)n1)Nc1ccc2c(c1)OCO2	M1 agonist 5.7 | M1 ag confirm inconclusive | M4 ag counter inactive
Cn1c(=O)c2c(nc(N3CCN(Cc4ccccc4)CC3)n2CCCc2ccccc2)n(C)c1=O	M1 agonist 4.2 | M1 ag confirm inactive | M4 ag counter inactive
N#Cc1ccccc1CSc1nc(N2CCCCC2)nc(N2CCCCC2)n1	M1 agonist 7.4 | M1 ag confirm inactive | M4 ag counter inactive
CCc1nnc(NC(=O)CCC(=O)N2CCN(CCc3ccccc3)CC2)s1	none (no result: D1 allo mod)
O=C(NC1CCCC1)c1sc(=S)n2c1[nH]c(=O)c1ccccc12	none
OC(CN1CCOCC1)CN(c1ccccc1)c1ccccc1 (stereo not given)	none
Cc1cc2c(c(=O)o1)C1(C(=O)N(C)c3ccccc31)C(C#N)=C(N)O2 (stereo not given)	none (no result: S1P1 ag-PAM, S1P3 ag)
CC(C)C(OC(=O)c1ccco1)C(=O)NC1CCCCC1 (stereo not given)	M1 agonist 2.2 | M1 ag confirm inactive | M4 ag counter inactive
